Measured values reported in ChEMBL document CHEMBL5715941, “AZD1152, a selective inhibitor of Aurora B kinase, inhibits human tumor xenograft growth by inducing apoptosis” (Clin Cancer Res, 2007).

Columns and labels:
HL-60 [1] = assay: Antitumor activity against human HL-60 cells xenografted in immunodeficient athymic mouse assessed as inhibition of tumor growth at 75 mg/kg, ip administered twice daily for 13 days relative to control; type: functional, organism-based; settings: time 13.0 day
[2] = Toxicity in athymic nude rat xenografted with human SW620 cells assessed as maximal body weight loss at 25 mg/kg/day, iv for 24 h following 4 days; type: organism-based, SW-620; settings: in vivo, 96 h, time 4 day
Method in brief: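 Male nude rats bearing SW620 xenografts received vehicle or AZD1152 at 25 mg/kg/d i.v. once daily for 4 consecutive days. Body weight was tracked, with maximal loss taken relative to vehicle-treated animals.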

HL-60 [3] = assay: Antitumor activity against human HL-60 cells xenografted in immunodeficient athymic mouse assessed as inhibition of tumor growth at 45 mg/kg, iv administered twice daily for 5 days relative to control; type: functional; settings: HL-60, 120 h, time 5 day

With `Cc1cc(Nc2cc(N3CCN(C)CC3)nc(Sc3ccc(NC(=O)C4CC4)cc3)n2)n[nH]1` as the compound, how does the inhibition (HL-60 [1]) read?
Its inhibition is 98%.

For `CCN(CCCOc1ccc2c(Nc3cc(CC(=O)Nc4cccc(F)c4)n[nH]3)ncnc2c1)CCOP(=O)(O)O` [BARASERTIB], which Activity [2] is on record?
Its Activity is 5%.

Which inhibition in vivo at 45 mg/kg (HL-60 [3]) does the source give for `CCc1cccc(CC)c1NC(=O)N1Cc2[nH]nc(NC(=O)c3ccc(N4CCN(C)CC4)cc3)c2C1` [PHA-680632] here?
Its inhibition in vivo at 45 mg/kg is 85%.
